Data: ChEMBL document CHEMBL4049418, “6-OH-Phenanthroquinolizidine Alkaloid and Its Derivatives Exert Potent Anticancer Activity by Delaying S Phase Progression” (J Med Chem, 2017)
The source made the active and inactive calls. No cut-off for these calls is given here.

Experiments:
Assay type in all cases: functional
[1] = test system: Bel-7402; test: Induction of apoptosis in human Bel7402 cells assessed as early apoptotic cells at 1 nM after 72 hrs by Annexin V/propidium iodide staining based flow cytometric analysis (reference value: 3.66%)
Outline: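 BEL-7402 cells (3 × 10⁵ per well, 6-well plates) exposed for 72 h. Harvested, PBS-washed, resuspended in cold binding buffer with annexin V–FITC and PI, and stained 15 min in the dark at room temperature. Early apoptotic, late apoptotic and necrotic fractions quantified by flow cytometry.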

[2] = test system: Bel-7402; test: Cell cycle arrest in human Bel7402 cells assessed as accumulation in S-phase at 0.012 to 1 uM after 24 hrs by propidium iodide staining-based flow cytometry
Outline: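 BEL-7402 cells exposed for 24 h, then fixed in 70% ethanol at −20 °C for ≥1 h. Stained with 50 μg/mL propidium iodide plus 10 μg/mL RNase A for 30 min in the dark at room temperature. DNA content read by flow cytometry on ≥1.0 × 10⁴ cells per sample.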

[3] = Growth inhibition of human KB-HU-R cells after 8 days by methylene blue-staining based spectrophotometry; settings: 192 h

Row | SMILES | Activity [1] [%] | Activity [2] | GI50 [3] [nM]
1 | COc1cc2c3c(c4ccc(O)cc4c2cc1OC)CN1CCCC[C@@H]1C3 | 3.11 |  | 
2 | COc1cc2c3c(c4cc(OC)c(OC)cc4c2cc1OC)[C@H](O)[C@@H]1CCCN1C3 |  | Active | 30
